Tested on: MS2 coat protein
Test: apparent Kd, MS2 coat protein; higher = weaker binding; RNA-MaP array; FMN 200 µM where present
Summary of the method: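 Green signal was scaled to red-channel RNA signal and control-cluster median Fmax, and the apparent Kd was taken as the median of filtered per-cluster binding-curve fits. The binding series used SNAP-549-labelled MS2 coat protein from 0.7 or 1.5 nM, doubling to 3 µM, on designs transcribed by stalled E. coli RNA polymerase on Illumina sequencing-chip clusters. Each series ran without and then with constant ligand in 100 mM Tris-HCl pH 7.5, 80 mM KCl, 4 mM MgCl2, BSA, DTT, yeast tRNA and Tween-20.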

[1] = designed as: OFF switch for flavin mononucleotide, no ligand
[2] = ligand present: flavin mononucleotide, designed as: OFF switch for flavin mononucleotide
[3] = designed as: ON switch for flavin mononucleotide, no ligand
[4] = ligand present: flavin mononucleotide, designed as: ON switch for flavin mononucleotide

| Sequence | apparent Kd [1] [µM] | apparent Kd [2] [µM] | apparent Kd [3] [µM] | apparent Kd [4] [µM] |
| --- | --- | --- | --- | --- |
| GUAGCUAGUAAAGGAUAUUAGUGUGUGUAAUAUUGAGAAGGUUACAUGAGGAUCACCCAUGUGAUCAAUCACUGUUAAGGUUGC | 0.00629 | 0.00633 | – | – |
| CGUAGGAUCCAGAAGGCAUGAACAUGAGGAUCACCCAUGUUAAAAUACAUGAGGAUAUGGAUCCUACGAAAAGUGCGAAAGCAC | – | – | 0.00575 | 0.00499 |
| CCGAAACCUCAGAAGGACCACAUGAGGAUCACCCAUGUCAAGCAAAACGGUAGGAUAUGAGGGAAAUGUCGAUAUACCCGACAG | – | – | 0.0079 | 0.00472 |
| UUGUUGUAUGUAGGAUAUGCGUGUUAUUAUUAUGCAGAAGGACAUGAGGAUCACCCAUGUGUAUUAUUAUUAUAUAUUAUAUAU | 0.0215 | 0.0196 | – | – |
| CCUCCACAUUAGGAUAUCAUCAAACUAUUGUGAUGAGAAGGAAUGACAUGAGGAUCACCCAUGUUAUCGUGAUG | 0.0209 | 0.0181 | – | – |
| UAAGUUUUGGUAGGAUAUACUUUAAAUUUCUCUAUCCAUACAUGAGGAUCACCCAUGUUUACAUUGUAGAAGGACCACUAUGUU | 0.0246 | 0.0197 | – | – |
| CACACGAAAGUCGAACGAUGAUCCAGAAGGAGUAUAACAUGACAUGAGGAUCACCCAUGUGCCAACUAGGAUAUGGAUCAUGGG | 0.0863 | 0.0151 | – | – |
| CGGACGUCAGGAUAUCUGAUGUCUAACUUCGGUUAGACAUCAGAGAAGGGACAUGAGGAUCACCCAUGUCCGAG | 0.0222 | 0.0169 | – | – |
| CAAUAUAACACAGGAUAUGUCUCGUUUACAUGAGGAUCACCCAUGUCCGAAACAGAAGGGUGACCUGAUAUAGGACGUUAGGUG | – | – | 0.367 | 0.138 |
| GAAGCACGCAUUAACAUGAGGAUCACCCAUGUGAAAACACGUGAGGAUAUGGAUCUGAAGAAGAUCCAGAAGGCACCGUGCUAA | – | – | 0.00544 | 0.00478 |
| CCGUUACAUGAGGAUCACCCAUGUGAGGAUAUCGGUGUGACUGGCAGCGUGCGGGACUCGAGAAGGCACUGGGC | 0.0712 | 0.0879 | – | – |
| GGUCGUCACAUUAACAUGAGGAUCACCCAUGUCUCUUGACAUGAGGAUAUGGAUCCUAAUUGGAUCCAGAAGGCAUGGACGACC | – | – | 1.03 | 0.0965 |
| CGAAGUCCGUAGAAGGGUGACAUGAGGAUCACCCAUGUGCGAGCGGAGGGAGUCAGCGGCUCGCCACAGGAUAUACGGAGCACG | – | – | 0.0612 | 0.051 |
| UUAAAUCAUGUAGGAUAUGCAUGGCGAAGCUACGCAGAAGGACAUGAGGAUCACCCAUGUUAUAGCUACCGAGUAAGGUGGCAA | 0.0926 | 0.227 | – | – |
| GGGCAAAAGUAGAAGGGAUAUACGAAAAGUAUAUCAGGAUAUACAUGAGGAUCACCCAUGUUCUAAAAGUGAUAAUCCUCCCUA | 0.07 | 0.346 | – | – |
| AGAUGACAUGUAGGAUAUCGAGGCCUGAGGCCUCGAGAAGGACAUGAGGAUCACCCAUGUUUGCCGAGCAUGGAAUCCCGCACU | 0.0291 | 0.205 | – | – |
| AUAUAUAUUAGAGGAUAUGUGUUCAUGUUACAUGAGGAUCACCCAUGUUUAGGUUGAUUGAUCUUACAGAAGGCUAUACAAUGA | 0.0972 | 0.0785 | – | – |
| CAGUACAUGUUAGGAUAUGAUUCGGUACAGCGAUCAGAAGGAACAUGAGGAUCACCCAUGUGACCCACGAUUUGCAAACUAAGA | 0.00843 | 0.0178 | – | – |
| UCCCUGUGAGGAUAUCUCUUUGAGUGCGGCGAAUUCAGGUGGGAGAAGGCACAUGAGGAUCACCCAUGUAUUGC | 0.0402 | 0.073 | – | – |
| AGAGCCUCGUGAGGAUAUACAUGAGGAUCACCCAUGUAAAUGGAAUAACGGAGGAAACUCCGAAUGUAGAAGGCACGAGGCUCA | 0.0799 | 0.966 | – | – |
